From ChEMBL document CHEMBL1142063, “Synthesis of omeprazole analogues and evaluation of these as potential inhibitors of the multidrug efflux pump NorA of Staphylococcus aureus” (2007)
Activity calls are given as the source filed them. The calls are words filed in the database; no cut-off is given here.

Key:
Staphylococcus aureus [1] = test: Increase in 5 ug ciprofloxacin antibacterial activity against Staphylococcus aureus SA1199B mutant overexpressing NorA at 128 ug/ml by disk diffusion method; type: functional
In short: (§1)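 Agar diffusion on Mueller-Hinton agar (adjusted to 20 μg/ml Ca²⁺ and 10 μg/ml Mg²⁺), used plain or with the efflux inhibitor incorporated at the stated concentration. Disks were 5 μg for the fluoroquinolones and 30 μg for chloramphenicol. Plates were incubated overnight at 37°C, and inhibition zone diameters were measured. Values are means of at least three independent experiments.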

Staphylococcus aureus [2] = test: Increase in 64 ug/ml Norfloxacin antibacterial activity against Staphylococcus aureus SA1199B mutant overexpressing NorA at 128 ug/ml by checker board method; type: functional
Staphylococcus aureus [3] = test: Increase in 30 ug chloramphenicol antibacterial activity against Staphylococcus aureus SA1199B mutant overexpressing NorA at 128 ug/ml by disk diffusion method; type: functional; in short: as §1
Staphylococcus aureus [4] = test: Increase in 5 ug ofloxacin antibacterial activity against Staphylococcus aureus SA1199B mutant overexpressing NorA at 64 ug/ml by disk diffusion method; type: functional; in short: as §1
Staphylococcus aureus [5] = test: Increase in 5 ug levofloxacin antibacterial activity against Staphylococcus aureus SA1199B mutant overexpressing NorA at 128 ug/ml by disk diffusion method; type: functional; in short: as §1
Staphylococcus aureus [6] = test: Increase in 5 ug ofloxacin antibacterial activity against Staphylococcus aureus SA1199B mutant overexpressing NorA at 128 ug/ml by disk diffusion method; type: functional; in short: as §1
Staphylococcus aureus [7] = test: Increase in 5 ug ciprofloxacin antibacterial activity against Staphylococcus aureus SA1199B mutant overexpressing NorA at 16 ug/ml by disk diffusion method; type: functional; in short: as §1
Staphylococcus aureus [8] = test: Increase in 16 ug/ml Norfloxacin accumulation in Staphylococcus aureus SA1199B mutant overexpressing NorA measured per milligram of cell protein at 128 ug/ml after 20 mins; type: functional, organism-based
In short: (§2)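 SA-1199B was grown to mid-exponential phase in MH broth (4–5 h, 37°C, shaken), then washed and resuspended in 50 mM sodium phosphate, pH 7.0. Cells got norfloxacin at one-quarter MIC, alone or with inhibitor at 128 μg/ml. At 5–20 min, cells were spun through silicone-paraffin oil into orthophosphoric acid. Norfloxacin was measured by HPLC fluorescence (ex 240/[…]) as ng/mg BCA protein. Means of triplicate experiments.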

Staphylococcus aureus [9] = test: Increase in 5 ug sparfloxacin antibacterial activity against Staphylococcus aureus SA1199B mutant overexpressing NorA at 128 ug/ml by disk diffusion method; type: functional; in short: as §1
Staphylococcus aureus [10] = test: Increase in 5 ug Norfloxacin antibacterial activity against Staphylococcus aureus SA1199B mutant overexpressing NorA at 16 ug/ml by disk diffusion method; type: functional; in short: as §1
Staphylococcus aureus [11] = test: Increase in 30 ug chloramphenicol antibacterial activity against Staphylococcus aureus SA1199B mutant overexpressing NorA at 16 ug/ml by disk diffusion method; type: functional; in short: as §1
Staphylococcus aureus [12] = test: Increase in 16 ug/ml Norfloxacin accumulation in Staphylococcus aureus SA1199B mutant overexpressing NorA measured per mg of cell protein at 128 ug/ml after 5 mins; type: functional, organism-based; in short: as §2
Staphylococcus aureus [13] = test: Increase in 5 ug moxifloxacin antibacterial activity against Staphylococcus aureus SA1199B mutant overexpressing NorA at 32 ug/ml by disk diffusion method; type: functional; in short: as §1
Staphylococcus aureus [14] = test: Antibacterial activity against Staphylococcus aureus; type: functional
In short: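 Tube broth dilution MIC against SA-1199 and NorA-overproducing SA-1199B in Mueller-Hinton broth with 20 μg/ml Ca²⁺ and 10 μg/ml Mg²⁺. Inoculum was a 4–5 h 37°C culture diluted 1/10 (≈10⁶ CFU/ml). Compound range was 512 to 1 μg/ml, dissolved in DMSO (final ≤4%).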

Staphylococcus aureus [15] = test: Increase in 5 ug moxifloxacin antibacterial activity against Staphylococcus aureus SA1199B mutant overexpressing NorA at 64 ug/ml by disk diffusion method; type: functional; in short: as §1
Staphylococcus aureus [16] = test: Increase in 5 ug Norfloxacin antibacterial activity against Staphylococcus aureus SA1199B mutant overexpressing NorA at 128 ug/ml by disk diffusion method; type: functional; in short: as §1
Staphylococcus aureus [17] = test: Increase in 5 ug ciprofloxacin antibacterial activity against Staphylococcus aureus SA1199B mutant overexpressing NorA at 64 ug/ml by disk diffusion method; type: functional; in short: as §1
Staphylococcus aureus [18] = test: Increase in 5 ug sparfloxacin antibacterial activity against Staphylococcus aureus SA1199B mutant overexpressing NorA at 16 ug/ml by disk diffusion method; type: functional; in short: as §1
Staphylococcus aureus [19] = test: Increase in 16 ug/ml Norfloxacin accumulation in wild type Staphylococcus aureus SA1199 at 128 ug/ml after 20 mins; type: functional
In short: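 Mid-exponential SA-1199 cells were washed and resuspended in 50 mM sodium phosphate, pH 7.0. They were exposed at time zero to norfloxacin at one-quarter MIC, alone or with EPI at 128 μg/ml. At 5–20 min, cells were spun through silicone-paraffin oil into orthophosphoric acid. Lysate norfloxacin was measured by C18 HPLC with fluorescence detection (ex 240, em 280 nm) and normalized to BCA protein (ng/mg). Triplicate experiments, mean reported.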

Staphylococcus aureus [20] = test: Increase in 16 ug/ml Norfloxacin accumulation in Staphylococcus aureus SA1199B mutant overexpressing NorA at 128 ug/ml after 20 mins; type: functional; in short: as §2
Staphylococcus aureus [21] = test: Increase in 5 ug Norfloxacin antibacterial activity against Staphylococcus aureus SA1199B mutant overexpressing NorA at 32 ug/ml by disk diffusion method; type: functional; in short: as §1
Staphylococcus aureus [22] = test: Increase in 5 ug sparfloxacin antibacterial activity against Staphylococcus aureus SA1199B mutant overexpressing NorA at 64 ug/ml by disk diffusion method; type: functional; in short: as §1
Staphylococcus aureus [23] = test: Increase in 5 ug sparfloxacin antibacterial activity against Staphylococcus aureus SA1199B mutant overexpressing NorA at 32 ug/ml by disk diffusion method; type: functional; in short: as §1
Staphylococcus aureus [24] = test: Increase in 30 ug chloramphenicol antibacterial activity against Staphylococcus aureus SA1199B mutant overexpressing NorA at 64 ug/ml by disk diffusion method; type: functional; in short: as §1
Staphylococcus aureus [25] = test: Increase in 5 ug levofloxacin antibacterial activity against Staphylococcus aureus SA1199B mutant overexpressing NorA at 64 ug/ml by disk diffusion method; type: functional; in short: as §1
Staphylococcus aureus [26] = test: Increase in 5 ug ofloxacin antibacterial activity against Staphylococcus aureus SA1199B mutant overexpressing NorA at 32 ug/ml by disk diffusion method; type: functional; in short: as §1
Staphylococcus aureus [27] = test: Increase in 5 ug levofloxacin antibacterial activity against Staphylococcus aureus SA1199B mutant overexpressing NorA at 16 ug/ml by disk diffusion method; type: functional; in short: as §1
Staphylococcus aureus [28] = test: Increase in 5 ug Norfloxacin antibacterial activity against Staphylococcus aureus SA1199B mutant overexpressing NorA at 64 ug/ml by disk diffusion method; type: functional; in short: as §1
Staphylococcus aureus [29] = test: Increase in 5 ug levofloxacin antibacterial activity against Staphylococcus aureus SA1199B mutant overexpressing NorA at 32 ug/ml by disk diffusion method; type: functional; in short: as §1
Staphylococcus aureus [30] = test: Increase in 5 ug moxifloxacin antibacterial activity against Staphylococcus aureus SA1199B mutant overexpressing NorA at 16 ug/ml by disk diffusion method; type: functional; in short: as §1
Staphylococcus aureus [31] = test: Increase in 5 ug moxifloxacin antibacterial activity against Staphylococcus aureus SA1199B mutant overexpressing NorA at 128 ug/ml by disk diffusion method; type: functional; in short: as §1
Staphylococcus aureus [32] = test: Increase in 30 ug chloramphenicol antibacterial activity against Staphylococcus aureus SA1199B mutant overexpressing NorA at 32 ug/ml by disk diffusion method; type: functional; in short: as §1
Staphylococcus aureus [33] = test: Increase in 2 ug/ml Norfloxacin antibacterial activity against wild type Staphylococcus aureus SA1199 at 128 ug/ml by checker board method; type: functional
Staphylococcus aureus [34] = test: Increase in 5 ug ciprofloxacin antibacterial activity against Staphylococcus aureus SA1199B mutant overexpressing NorA at 32 ug/ml by disk diffusion method; type: functional; in short: as §1
Staphylococcus aureus [35] = test: Increase in 5 ug ofloxacin antibacterial activity against Staphylococcus aureus SA1199B mutant overexpressing NorA at 16 ug/ml by disk diffusion method; type: functional; in short: as §1
Staphylococcus aureus [36] = test: Increase in 16 ug/ml Norfloxacin antibacterial activity against Staphylococcus aureus SA1199B mutant overexpressing NorA at 128 ug/ml after 24 hrs by time-kill curve method; type: functional, organism-based
In short: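 Log-phase SA-1199B inoculum at 10⁶ CFU/ml in MH broth with norfloxacin 16 μg/ml plus inhibitor 128 μg/ml, 37°C. Viable counts were taken by dilution plating in triplicate on MH agar at 0, 2, 4, 8 and 24 h. Results are expressed as log percentage survival, means of three experiments. Sensitivity limit was 1 log₁₀ CFU/ml.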

Staphylococcus aureus [37] = test: Antibacterial activity against Staphylococcus aureus SA1199 at 5 ug by disk diffusion method; conditions: read-out: IZ
Staphylococcus aureus [38] = test: Antibacterial activity against Staphylococcus aureus SA1199B overexpressing NorA at 30 ug by disk diffusion method; type: functional; conditions: read-out: IZ; in short: as §1

SMILES	inhibition zone (IZ) (Staphylococcus aureus [1])	MIC (Staphylococcus aureus [2])	inhibition zone (IZ) (Staphylococcus aureus [3])	inhibition zone (IZ) (Staphylococcus aureus [4])	inhibition zone (IZ) (Staphylococcus aureus [5])	inhibition zone (IZ) (Staphylococcus aureus [6])	inhibition zone (IZ) (Staphylococcus aureus [7])	Drug uptake (Staphylococcus aureus [8])	inhibition zone (IZ) (Staphylococcus aureus [9])	inhibition zone (IZ) (Staphylococcus aureus [10])	inhibition zone (IZ) (Staphylococcus aureus [11])	Drug uptake (Staphylococcus aureus [12])	inhibition zone (IZ) (Staphylococcus aureus [13])	MIC (Staphylococcus aureus [14])	inhibition zone (IZ) (Staphylococcus aureus [15])	inhibition zone (IZ) (Staphylococcus aureus [16])	Activity (Staphylococcus aureus [19])	Activity (Staphylococcus aureus [20])	inhibition zone (IZ) (Staphylococcus aureus [31])	MIC (Staphylococcus aureus [33])	further results
COC(=O)[C@H]1[C@H]2C[C@@H]3c4[nH]c5cc(OC)ccc5c4CCN3C[C@H]2C[C@@H](OC(=O)c2cc(OC)c(OC)c(OC)c2)[C@@H]1OC [RESERPINE]	22 mm	8 µg/mL	25 mm	20 mm	24 mm	21 mm	16 mm	400 ng/mg	28 mm	9 mm	24 mm	270 ng/mg	28 mm	> 512 µg/mL	28 mm	13 mm	10%	40%	28 mm	1 µg/mL	inhibition zone (IZ) (Staphylococcus aureus [17]): 20 mm; inhibition zone (IZ) (Staphylococcus aureus [18]): 27 mm; inhibition zone (IZ) (Staphylococcus aureus [21]): 12 mm; inhibition zone (IZ) (Staphylococcus aureus [22]): 27 mm; inhibition zone (IZ) (Staphylococcus aureus [23]): 27 mm; inhibition zone (IZ) (Staphylococcus aureus [24]): 25 mm; inhibition zone (IZ) (Staphylococcus aureus [25]): 24 mm; inhibition zone (IZ) (Staphylococcus aureus [26]): 19 mm; inhibition zone (IZ) (Staphylococcus aureus [27]): 22 mm; inhibition zone (IZ) (Staphylococcus aureus [28]): 12 mm; inhibition zone (IZ) (Staphylococcus aureus [29]): 24 mm; inhibition zone (IZ) (Staphylococcus aureus [30]): 28 mm; inhibition zone (IZ) (Staphylococcus aureus [32]): 24 mm; inhibition zone (IZ) (Staphylococcus aureus [34]): 18 mm; inhibition zone (IZ) (Staphylococcus aureus [35]): 19 mm
COc1ccc2[nH]c([S+]([O-])Cc3nc4cc(Cl)ccc4n4cccc34)nc2c1 (stereo not drawn)	25 mm	4 µg/mL	27 mm		27 mm	26 mm		400 ng/mg	28 mm			270 ng/mg		> 512 µg/mL		18 mm	10%	40%	28 mm	1 µg/mL	Activity (Staphylococcus aureus [36]): Active
C[C@@H]1CN(c2c(F)c(N)c3c(=O)c(C(=O)O)cn(C4CC4)c3c2F)C[C@H](C)N1 [SPARFLOXACIN]																					zone of inhibition at 5 µg/disc (Staphylococcus aureus [37]): 30 mm
C[C@H]1COc2c(N3CCN(C)CC3)c(F)cc3c(=O)c(C(=O)O)cn1c23 [LEVOFLOXACIN]																					zone of inhibition at 5 µg/disc (Staphylococcus aureus [37]): 30 mm
O=C(N[C@H](CO)[C@H](O)c1ccc([N+](=O)[O-])cc1)C(Cl)Cl [CHLORAMPHENICOL]																					zone of inhibition at 30 µg/disc (Staphylococcus aureus [38]): 24 mm
COc1ccc2[nH]c([S+]([O-])Cc3ncc(C)c(OC)c3C)nc2c1 (stereo not drawn) [OMEPRAZOLE]	22 mm	8 µg/mL	25 mm	20 mm	25 mm	23 mm	13 mm	400 ng/mg	28 mm	6 mm	24 mm	270 ng/mg	27 mm	> 512 µg/mL	29 mm	14 mm	10%	40%	30 mm	1 µg/mL	inhibition zone (IZ) (Staphylococcus aureus [17]): 19 mm; inhibition zone (IZ) (Staphylococcus aureus [18]): 26 mm; inhibition zone (IZ) (Staphylococcus aureus [21]): 6 mm; inhibition zone (IZ) (Staphylococcus aureus [22]): 27 mm; inhibition zone (IZ) (Staphylococcus aureus [23]): 27 mm; inhibition zone (IZ) (Staphylococcus aureus [24]): 24 mm; inhibition zone (IZ) (Staphylococcus aureus [25]): 23 mm; inhibition zone (IZ) (Staphylococcus aureus [26]): 18 mm; inhibition zone (IZ) (Staphylococcus aureus [27]): 21 mm; inhibition zone (IZ) (Staphylococcus aureus [28]): 12 mm; inhibition zone (IZ) (Staphylococcus aureus [29]): 21 mm; inhibition zone (IZ) (Staphylococcus aureus [30]): 27 mm; inhibition zone (IZ) (Staphylococcus aureus [32]): 24 mm; inhibition zone (IZ) (Staphylococcus aureus [34]): 15 mm; inhibition zone (IZ) (Staphylococcus aureus [35]): 18 mm
